# Screens from PubChem BioAssay.
# A selection: hits, their analogues and other compounds. The true share with any hit is near 2.9%.
# mHtt clearance: mutant huntingtin protein clearance. HeLa Exon1htt(103Q)mCFP, aggregate imaging; zero = plate's median compound well. inhibition, % at 1.5 µM. 47,000 tested, 0.42% active;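 active = inhibition of aggregate fluorescence above about 70%, also judged a hit by eye on the cell image, limit read from the data, passing the limit was not always enough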;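 also: cells exposed to compound for three days before fixation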
# PKA kinase inh: inhibitors of human protein kinase A; P17612; PKA Kemptide phosphorylation, Kinase-Glo ATP luminescence; inhibition, % at 6 µM; 65,000 tested, 0.1% active; AID 524;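 active = inhibition above the screen-wide mean inhibition plus 3 SD, cut at about 21% in these data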
# JNK3 inh: blocks human JNK3 kinase activity | purified JNK3 kinase activity, HTS | P53779 | inhibition, % at 8 µM | 60,000 tested, 0.61% active; in the data active = inhibition above about 17%;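 also: 0% = DMSO and 100% = reference inhibitor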
# RORA act: activators of human nuclear receptor RORA | P35398 | CHO-K1 Gal4-RORA LBD luciferase reporter, luminescence; percent increase over mock-subtracted basal signal | activation, % at 10 µM | 65,000 tested, 1.5% active | AID 560;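 active = activation above the mean of all tested compounds plus 3 SD, cut at about 49% in these data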;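 also: 0% = DMSO-treated RORA cells and 100% = added signal equal to DMSO minus mock-transfected cells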
# SF-1 act: activators of human nuclear receptor SF-1; activation, % at 10 µM; 65,000 tested, 1.9% active; CHO-K1 Gal4-SF-1 LBD luciferase reporter; % increase over DMSO SF-1-specific signal;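 active = activation above the mean activation of all tested compounds plus 3 SD, cut at about 50% in these data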
#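 System: CHO-K1 cells with Gal4–hSF-1 LBD chimera plus Gal4-driven luciferase; quantity: 4,000 CHO-K1 cells per well; compound: one dose, 10 µM compound, 1% DMSO; times: 20 h compound treatment, 37 °C; measured by: SteadyLite luciferase luminescence; read-out: percent activation versus DMSO; benchmarks: DMSO and mock-transfected background; replicates: one test per compound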
# ROCK2 blocker: inhibitors of human Rho kinase 2; 60,000 tested, 0.35% active; O75116; inhibition, % at 6 µM; AID 604; purified ROCK2, Kinase-Glo ATP depletion luminescence;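 active = inhibition above the screen-wide mean inhibition plus 3 SD, cut at about 18% in these data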;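 also: plate controls were DMSO wells for no effect and Y-27632 control wells after no-enzyme background subtraction for full effect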
# Target sequence (O75116 whole entry, looked up): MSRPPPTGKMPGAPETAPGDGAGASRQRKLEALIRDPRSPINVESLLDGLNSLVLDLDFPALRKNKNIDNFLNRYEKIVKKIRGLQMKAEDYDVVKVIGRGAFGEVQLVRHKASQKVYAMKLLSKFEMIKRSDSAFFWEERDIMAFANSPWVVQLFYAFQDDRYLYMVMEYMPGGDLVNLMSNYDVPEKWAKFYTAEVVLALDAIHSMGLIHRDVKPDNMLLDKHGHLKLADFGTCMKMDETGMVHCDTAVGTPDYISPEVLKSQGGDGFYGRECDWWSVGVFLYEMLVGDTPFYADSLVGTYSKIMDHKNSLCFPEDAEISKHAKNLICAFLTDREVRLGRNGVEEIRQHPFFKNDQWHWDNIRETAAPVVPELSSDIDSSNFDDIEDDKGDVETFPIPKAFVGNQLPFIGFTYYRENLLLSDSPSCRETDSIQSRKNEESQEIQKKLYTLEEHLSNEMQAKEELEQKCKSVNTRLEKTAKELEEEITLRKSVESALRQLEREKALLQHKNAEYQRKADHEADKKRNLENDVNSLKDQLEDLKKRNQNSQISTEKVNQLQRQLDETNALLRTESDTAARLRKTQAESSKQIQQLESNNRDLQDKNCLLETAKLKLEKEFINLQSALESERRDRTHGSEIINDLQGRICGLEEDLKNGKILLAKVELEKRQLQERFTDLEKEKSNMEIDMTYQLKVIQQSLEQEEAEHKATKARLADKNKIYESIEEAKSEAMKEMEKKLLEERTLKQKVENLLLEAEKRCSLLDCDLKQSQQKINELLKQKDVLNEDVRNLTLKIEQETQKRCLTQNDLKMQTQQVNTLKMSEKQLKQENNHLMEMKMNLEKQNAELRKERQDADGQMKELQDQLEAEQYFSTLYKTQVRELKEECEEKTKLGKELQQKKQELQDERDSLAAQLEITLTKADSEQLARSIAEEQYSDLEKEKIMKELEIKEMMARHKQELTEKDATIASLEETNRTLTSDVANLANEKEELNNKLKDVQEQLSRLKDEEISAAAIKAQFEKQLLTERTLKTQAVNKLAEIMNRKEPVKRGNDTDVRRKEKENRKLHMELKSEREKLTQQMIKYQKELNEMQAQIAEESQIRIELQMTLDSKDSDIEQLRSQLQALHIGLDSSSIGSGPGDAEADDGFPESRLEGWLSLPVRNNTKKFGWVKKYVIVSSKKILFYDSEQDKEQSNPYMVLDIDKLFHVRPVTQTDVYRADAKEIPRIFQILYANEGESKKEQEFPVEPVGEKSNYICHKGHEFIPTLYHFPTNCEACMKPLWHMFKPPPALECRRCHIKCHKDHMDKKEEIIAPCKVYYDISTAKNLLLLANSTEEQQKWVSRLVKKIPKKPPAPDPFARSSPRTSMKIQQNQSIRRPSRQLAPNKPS
# * = called active by the depositor; x = not tested or not shown.
SMILES,mHtt clearance,PKA kinase inh,JNK3 inh,RORA act,SF-1 act,ROCK2 blocker
CCc1nc(SCC(=O)NCCc2ccc(OC)c(OC)c2)c2c(=O)n(C)c(=O)n(C)c2n1,x,6,-5,-16,10,6
COc1cc(CNC2CCCCCC2)cc(OC)c1,-34,x,x,x,x,x
CC(C)CC(C(=O)Nc1oc(-c2ccco2)c(-c2ccco2)c1C#N)N1C(=O)c2ccccc2C1=O (stereo unspecified),x,8,-4,-25,-6,4
Clc1ccc(-n2ncc3c(NCc4ccccn4)ncnc32)cc1,x,4,-2,7,74*,7
Cc1cc2n(n1)C(c1ccccc1)Nc1ccccc1-2 (stereo unspecified),x,-3,-1,-18,8,-3
Cn1c(SCc2c(F)cccc2Cl)nnc1-c1cccs1,x,8,2,102*,58*,1
C=CCNc1ncnc2c1cnn2-c1ccc(Cl)cc1,x,3,-3,28,50*,4
CC1Cc2cc(/C(O)=C3/C(=O)C(=O)N(CC4CCCO4)C3c3ccco3)ccc2O1 (stereo unspecified),23,12,8,-3,10,4
O=C(Nc1ccc(F)c(Cl)c1)c1ccc2c(=O)n3c(nc2c1)CCCCC3,x,7,1,30,74*,3
CCOc1nnc(C)c2c(C)n(-c3ccc(Cl)cc3)nc12,74*,x,x,x,x,x
O=C(Nc1cccnc1)c1noc2c1CCCC2,x,-4,-1,49*,26,-4
COc1ccc(C(C#N)C2(C)OCCO2)cc1OC (stereo unspecified),31,8,-2,2,13,4
CC(=O)Nc1cccc(NC(=O)C2CC3CCC2C3)c1 (stereo unspecified),x,8,6,9,7,5
Cc1ccc(NS(=O)(=O)c2cc(C(=O)O)ccc2Cl)c(C)c1,72*,-2,-4,-16,-11,-2
CC(=O)c1cccc(NC(=O)c2cnn3ccccc23)c1,x,-3,15,9,67*,-4
CC1CCN(S(=O)(=O)c2ccc(Cl)cc2)CC1,x,4,4,-6,-12,0
Cc1ccccc1-c1noc(-c2cccs2)n1,x,-13,-5,39,53*,-4
COc1cc2c(C#N)c(N3CCN(c4ccccc4OC)CC3)nc(N)c2c(N)n1,x,7,x,-3,-73,x
CCCc1cc(C(=O)Nc2sc(C)c(CC)c2C#N)no1,x,6,3,0,15,-5
Cn1cc(C(=O)NCCc2ccccc2)c(=O)c2cc(S(=O)(=O)N3CCOCC3)ccc21,x,10,7,-14,-18,5
COc1ccc(NC(=O)c2cc(C(C)C)on2)c(OC)c1,-16,-4,-5,70*,50*,-1
Clc1ccc2nc(N3CCCCC3)sc2c1,x,6,2,29,65*,4
c1ccn2cc(CSc3nnc4ccccn34)nc2c1,-7,9,9,57*,58*,4
COc1nc(-c2ccccc2)ccc1-c1noc(-c2cccs2)n1,x,-3,-4,48,49,4
O=C(O)C1C2C=CC(C2)C1C(=O)NC1CCS(=O)(=O)C1 (stereo unspecified),10,3,1,17,-6,5
SMILES,mHtt clearance,PKA kinase inh,JNK3 inh,RORA act,SF-1 act,ROCK2 blocker
COc1cc(OC)c(N2CC34C=CC(O3)C(C(=O)O)C4C2=O)cc1Cl (stereo unspecified),x,9,-4,-2,-11,4
CC(C)(C)c1csc(NC(=O)c2ccc(Cl)s2)n1,42,-2,-3,54*,53*,0
CCOC(=O)c1ccccc1NC1c2ccccc2C(=O)N1c1ccc(C)cn1 (stereo unspecified),x,3,6,22,62*,0
c1nc(NCC2CCCO2)c2[nH]cnc2n1 (stereo unspecified),-88,16,x,-2,-5,x
CCN(CC(=O)Nc1cccc(OC)c1)C(=O)C1CCN(C(=O)Nc2ccccc2)CC1,x,5,-5,-9,21,3
COc1ccc(OC)c(N=c2oc3cc(O)ccc3cc2C(N)=O)c1,13,-3,3,68*,43,0
COc1ccc(Nc2cc(C)nc3ccccc23)cc1,x,6,4,-2,-3,10
Cc1ccc2c(c1)C(N1CCCC1=O)CC(c1ccco1)N2 (stereo unspecified),-16,-5,-7,52*,58*,-31
Cc1ccc(-c2cc(-c3ccccc3C)[nH]n2)c(O)c1,22,x,x,x,x,x
CC(C)C(C)NC(=O)CSc1nc2scc(-c3ccco3)c2c(=O)n1-c1ccccc1 (stereo unspecified),-25,x,x,x,x,x
NC(=O)c1oc2ccccc2c1NC(=O)c1ccc(F)cc1,15,2,26*,-10,6,4
CC1Cc2cc(/C(O)=C3\C(=O)C(=O)N(CCN(C)C)C3c3ccccc3F)ccc2O1 (stereo unspecified),80*,3,0,5,2,6
C=CCn1c(-c2ccccc2)c[nH]c1=S,-6,16,5,6,53*,5
O=C(COc1ccccc1Cl)NCc1ccncc1,x,2,-1,-2,20,3
COc1ccc(NC(=O)c2sc(SC)nc2N)cc1,x,2,-4,62*,61*,2
CCOC(=O)c1c(C)[nH]c(C(=O)Nc2ccc3c(c2)OCO3)c1C,39,4,7,59*,132*,0
Clc1ccc(-c2nnc(-c3ccccc3Cl)o2)cc1,x,8,2,86*,19,5
Cc1ccc(OCc2ccc(C(=O)N3CCOCC3)cc2)cc1C,-82,3,4,52*,46,2
CN(C)c1nc2n(c(=S)n1)CCS2,-66,4,3,5,13,-6
COc1cc(NC(=O)c2cccs2)c(OC)cc1NC(=O)CCn1nnc2ccccc21,x,-5,-2,-16,-6,-5
CCOc1ccccc1NC1c2ccccc2C(=O)N1c1ccc(C)cn1 (stereo unspecified),x,2,-9,63*,13,-3
O=C(OCc1nc2ccccc2s1)c1cnccn1,-65,10,-3,53*,54*,6
CC1CCc2c(sc(NC(=O)c3noc4c3CCCC4)c2C(N)=O)C1 (stereo unspecified),x,1,2,101*,50*,0
CC(C)c1cc(C(=O)Nc2cccnc2)no1,x,-4,-6,61*,30,-11
Cc1ccc(NC(=O)c2cc(N(C)C)ccc2[P+](=O)O)cc1,-8,-8,x,69*,14,x
SMILES,mHtt clearance,PKA kinase inh,JNK3 inh,RORA act,SF-1 act,ROCK2 blocker
COc1cccc(Oc2cncnc2-c2ccc(OC)cc2O)c1,73*,3,4,-2,8,0
Cc1ccc(NC(=O)Cn2nnc(C(=O)Nc3ccc(C)c(C)c3)c2N)cc1,83*,-3,x,3,-44,x
Cc1cccc(-n2ncc3c(N4CCCC4)ncnc32)c1,-15,8,1,-38,-23,7
Cc1ccc(S(=O)(=O)C2(C(=O)N3CCCCC3C)CC2)cc1 (stereo unspecified),x,-2,1,-5,-4,-2
CN(C)c1nc(N)nc(-c2nc3ccccc3s2)n1,x,7,-2,11,54*,4
O=C(O)CCSc1ccc2ccccc2n1,38,3,28*,-9,-6,4
Cc1ccnc(NC(=O)CSc2cc(=O)n(C)c3ccccc23)c1,-12,-7,26*,-14,-8,-5
